In ChEMBL document CHEMBL4425169 (ACS Med Chem Lett, 2016):

How the values were obtained:
Rattus norvegicus [1] = experiment: Diuretic activity in Sprague-Dawley rat at 1 mg/kg via oral gavage administered 30 mins prior to void induction by loading saline measured upto 4 hrs relative to vehicle treated control; format: functional
How it was run: (§1)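 Acute rat diuresis model in male-unspecified Sprague-Dawley rats, single oral dose, urine collected over 4 h. Urine volume, sodium excretion and potassium excretion expressed as fold increase over vehicle-treated controls; n = 5 per group; significance tested against vehicle.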

[2] = Half life in rat at 0.5 mg/kg, iv or 1 mg/kg, po; format: ADME, organism-based; settings: in vivo
Rattus norvegicus [3] = experiment: Natriuretic activity in Sprague-Dawley rat at 3 mg/kg via oral gavage administered 30 mins prior to void induction by loading saline measured upto 4 hrs relative to vehicle treated control; format: functional
How it was run: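 Acute 4 h diuresis/natriuresis study in SD rats given a single oral dose, n = 5 per group. Urinary sodium output is expressed as fold increase over vehicle-treated animals, with significance tested against vehicle.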

[4] = Dose normalized AUC in rat at 1 mg/kg, po; format: ADME, organism-based; settings: in vivo
Rattus norvegicus [5] = experiment: Natriuretic activity in Sprague-Dawley rat at 0.3 mg/kg via oral gavage administered 30 mins prior to void induction by loading saline measured upto 4 hrs relative to vehicle treated control; format: functional; how it was run: as §1
[6] = biological target: T1, Voltage-gated inwardly rectifying potassium channel KCNH2 (Homo sapiens, UniProt Q12809); experiment: Inhibition of human ERG after 6 mins by electrophysiological assay
Rattus norvegicus [7] = experiment: Kaliuretic activity in Sprague-Dawley rat at 0.3 mg/kg via oral gavage administered 30 mins prior to void induction by loading saline measured upto 4 hrs relative to vehicle treated control; format: functional; how it was run: as §1
Rattus norvegicus [8] = experiment: Kaliuretic activity in Sprague-Dawley rat at 3 mg/kg via oral gavage administered 30 mins prior to void induction by loading saline measured upto 4 hrs relative to vehicle treated control; format: functional; how it was run: as §1
Rattus norvegicus [9] = experiment: Diuretic activity in Sprague-Dawley rat at 0.3 mg/kg via oral gavage administered 30 mins prior to void induction by loading saline measured upto 4 hrs relative to vehicle treated control; format: functional; how it was run: as §1
Rattus norvegicus [10] = experiment: Diuretic activity in Sprague-Dawley rat at 3 mg/kg via oral gavage administered 30 mins prior to void induction by loading saline measured upto 4 hrs relative to vehicle treated control; format: functional
How it was run: (§2)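 Acute 4 h study in Sprague-Dawley rats after oral dosing, n = 5 per group. Urine volume and sodium and potassium excretion were expressed as fold increase over vehicle-treated animals. Significance was tested versus vehicle (p < 0.05 or p < 0.01).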

Rattus norvegicus [11] = experiment: Natriuretic activity in Sprague-Dawley rat at 1 mg/kg via oral gavage administered 30 mins prior to void induction by loading saline measured upto 4 hrs relative to vehicle treated control; format: functional; how it was run: as §1
[12] = Clearance in rat at 0.5 mg/kg, iv or 1 mg/kg, po; format: ADME, organism-based; settings: in vivo
[13] = Oral bioavailability in rat at 1 mg/kg; format: ADME, organism-based; settings: in vivo
[14] = Volume of distribution at steady state in rat at 0.5 mg/kg, iv or 1 mg/kg, po; format: ADME, organism-based; settings: in vivo, read-out: Vdss
Rattus norvegicus [15] = experiment: Kaliuretic activity in Sprague-Dawley rat at 1 mg/kg via oral gavage administered 30 mins prior to void induction by loading saline measured upto 4 hrs relative to vehicle treated control; format: functional; how it was run: as §1
[16] = biological target: T1, Voltage-gated inwardly rectifying potassium channel KCNH2; experiment: Displacement of [35S]MK-499 from human ERG
[17] = biological target: T2, ATP-sensitive inward rectifier potassium channel 1 (Homo sapiens, UniProt P48048); experiment: Inhibition of ROMK (unknown origin) after 30 mins by 86Rb+ efflux assay
T2 sequence (P48048 whole entry): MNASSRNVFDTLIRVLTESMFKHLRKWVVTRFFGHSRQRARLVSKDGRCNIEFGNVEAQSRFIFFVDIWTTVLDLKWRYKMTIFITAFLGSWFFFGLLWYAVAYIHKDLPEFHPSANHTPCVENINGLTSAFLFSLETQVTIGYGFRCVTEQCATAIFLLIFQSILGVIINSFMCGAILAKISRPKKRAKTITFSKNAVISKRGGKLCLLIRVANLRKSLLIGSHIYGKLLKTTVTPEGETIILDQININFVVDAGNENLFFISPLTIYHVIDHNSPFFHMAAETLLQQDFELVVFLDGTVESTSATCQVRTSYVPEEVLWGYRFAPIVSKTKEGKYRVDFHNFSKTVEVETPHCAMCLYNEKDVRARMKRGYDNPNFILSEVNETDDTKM

Homo sapiens [18] = species: Homo sapiens; experiment: Selectivity ratio of IC50 for human ERG to IC50 for ROMK (unknown origin)
Rattus norvegicus [19] = experiment: Diuretic activity in Sprague-Dawley rat at 10 mg/kg via oral gavage administered 30 mins prior to void induction by loading saline measured upto 4 hrs relative to vehicle treated control; format: functional; how it was run: as §2
Rattus norvegicus [20] = experiment: Natriuretic activity in Sprague-Dawley rat at 10 mg/kg via oral gavage administered 30 mins prior to void induction by loading saline measured upto 4 hrs relative to vehicle treated control; format: functional; how it was run: as §2
[21] = Half life in rat at 1 mg/kg, iv or 2 mg/kg, po; format: ADME, organism-based; settings: in vivo
How it was run: (§3)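 Rats dosed once at 1 mg/kg IV and, separately, 2 mg/kg PO, with n = 3. Derived parameters were plasma clearance, Vdss, dose-normalized oral AUC (μM·h·kg/mg), half-life, and oral bioavailability (F%).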

[22] = Oral bioavailability in rat at 2 mg/kg; format: ADME, organism-based; settings: in vivo; how it was run: as §3
[23] = Volume of distribution at steady state in rat at 1 mg/kg, iv or 2 mg/kg, po; format: ADME, organism-based; settings: in vivo, read-out: Vdss; how it was run: as §3
[24] = Clearance in rat at 1 mg/kg, iv or 2 mg/kg, po; format: ADME, organism-based; settings: in vivo; how it was run: as §3
[25] = Dose normalized AUC in rat at 2 mg/kg, po; format: ADME, organism-based; settings: in vivo; how it was run: as §3
Homo sapiens [26] = species: Homo sapiens; experiment: Selectivity ratio of IC50 for human ERG to IC50 for ROMK (unknown origin) expressed in CHO cells by electrophysiological assay; format: cell-based
How it was run: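 Both channels were tested in electrophysiology (EP) assays. The ratio is the hERG EP IC50 divided by the ROMK EP IC50.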

[27] = biological target: T2, ATP-sensitive inward rectifier potassium channel 1; experiment: Inhibition of ROMK (unknown origin) expressed in CHO cells after 6 mins by electrophysiological assay; format: cell-based
Rattus norvegicus [28] = experiment: Kaliuretic activity in Sprague-Dawley rat administered via oral gavage 30 mins prior to void induction by loading saline measured upto 4 hrs relative to vehicle treated control; format: functional; how it was run: as §2
Rattus norvegicus [29] = experiment: Antihypertensive activity in spontaneously hypertensive rat assessed as reduction in systolic blood pressure at 25 mg/kg via oral gavage qd administered for 4 days measured on day 4 by telemetry (reference value: 2.5 +/- 2.2 mmHg); format: functional

T1 sequence (Q12809 whole entry): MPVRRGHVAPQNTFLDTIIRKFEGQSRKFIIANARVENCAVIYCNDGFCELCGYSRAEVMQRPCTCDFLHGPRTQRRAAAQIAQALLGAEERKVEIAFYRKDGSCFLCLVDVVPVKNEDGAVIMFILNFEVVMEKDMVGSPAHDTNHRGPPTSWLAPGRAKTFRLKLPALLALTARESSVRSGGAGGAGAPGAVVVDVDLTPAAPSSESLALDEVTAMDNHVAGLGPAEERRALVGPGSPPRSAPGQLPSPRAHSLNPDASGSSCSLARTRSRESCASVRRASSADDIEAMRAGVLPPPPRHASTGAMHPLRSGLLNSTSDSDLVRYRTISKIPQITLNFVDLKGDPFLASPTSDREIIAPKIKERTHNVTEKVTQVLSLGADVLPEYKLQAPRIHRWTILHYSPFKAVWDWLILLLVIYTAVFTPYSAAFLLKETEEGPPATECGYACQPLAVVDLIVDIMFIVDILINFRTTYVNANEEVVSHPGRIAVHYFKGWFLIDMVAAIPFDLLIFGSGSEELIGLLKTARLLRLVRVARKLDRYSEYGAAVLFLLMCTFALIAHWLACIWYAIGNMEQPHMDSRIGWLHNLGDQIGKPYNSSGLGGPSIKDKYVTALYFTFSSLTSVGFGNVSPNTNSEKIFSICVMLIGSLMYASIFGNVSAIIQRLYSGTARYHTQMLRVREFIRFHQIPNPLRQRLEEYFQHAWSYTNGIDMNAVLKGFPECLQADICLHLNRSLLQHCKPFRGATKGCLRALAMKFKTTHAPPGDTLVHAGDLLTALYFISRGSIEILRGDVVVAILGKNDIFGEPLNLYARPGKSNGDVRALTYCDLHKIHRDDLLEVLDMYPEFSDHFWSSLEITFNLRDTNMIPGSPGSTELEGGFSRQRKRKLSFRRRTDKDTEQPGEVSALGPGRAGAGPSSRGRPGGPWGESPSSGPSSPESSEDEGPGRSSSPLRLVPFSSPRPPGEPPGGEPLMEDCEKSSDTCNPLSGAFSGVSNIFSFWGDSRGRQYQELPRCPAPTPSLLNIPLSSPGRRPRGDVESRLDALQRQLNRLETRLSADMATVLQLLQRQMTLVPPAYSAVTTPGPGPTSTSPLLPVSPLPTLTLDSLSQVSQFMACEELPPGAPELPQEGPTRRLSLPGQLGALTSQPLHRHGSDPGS

Compound: Cc1c([C@H](O)CN2CCN(C[C@@H](O)c3ccc4c(c3C)COC4=O)CC2)ccc2c1COC2=O
- fold change (FC) (Rattus norvegicus [1]): 1.6
- half-life [2]: 51.6 min
- fold change (FC) (Rattus norvegicus [3]): 2.2
- AUC/dose [4]: 0.13 µM·kg·h/mg
- fold change (FC) (Rattus norvegicus [5]): 1.4
- IC50 [6]: 22 µM
- fold change (FC) (Rattus norvegicus [7]): 1.1
- fold change (FC) (Rattus norvegicus [8]): 0.9
- fold change (FC) (Rattus norvegicus [9]): 1.3
- fold change (FC) (Rattus norvegicus [10]): 1.9
- fold change (FC) (Rattus norvegicus [11]): 1.5
- clearance [12]: 82 mL/min/kg
- bioavailability [13]: 45%
- Vd [14]: 5.8 L/kg
- fold change (FC) (Rattus norvegicus [15]): 1
- IC50 [16]: 47 µM

Compound: Cc1c([C@H](O)CN2CCN(C[C@H](O)c3ccc4c(c3C)COC4=O)CC2)ccc2c1COC2=O
- fold change (FC) (Rattus norvegicus [1]): 3.5
- half-life [2]: 84 min
- fold change (FC) (Rattus norvegicus [3]): 4.1
- AUC/dose [4]: 0.3 µM·kg·h/mg
- IC50 [6]: > 30 µM
- fold change (FC) (Rattus norvegicus [8]): 1.1
- fold change (FC) (Rattus norvegicus [10]): 4.5
- fold change (FC) (Rattus norvegicus [11]): 3.7
- clearance [12]: 54 mL/min/kg
- bioavailability [13]: 44%
- Vd [14]: 4.5 L/kg
- fold change (FC) (Rattus norvegicus [15]): 1.3
- IC50 [16]: 100 µM

Compound: Cc1c(CCN2CCN(CC(O)c3ccc4c(c3C)COC4=O)CC2)ccc2c1COC2=O (centres undefined)
- IC50 [17]: 0.034 µM

Compound: Cc1c(C(O)CN2CCN(C(=O)Cc3ccc(-n4cnnn4)cc3)CC2)ccc2c1COC2=O (centres undefined)
- Ratio IC50 (Homo sapiens [18]): 200
- IC50 [17]: 0.51 µM
- IC50 [16]: 100 µM

Compound: Cc1c(C(C)CN2CCN(C(=O)Cc3ccc(-n4cnnn4)cc3)CC2)ccc2c1COC2=O (centres undefined)
- Ratio IC50 (Homo sapiens [18]): 380
- IC50 [17]: 0.16 µM
- IC50 [16]: 60 µM

Compound: Cc1c(CCN2CCN(CCc3ccc4c(c3C)COC4=O)CC2)ccc2c1COC2=O
- Ratio IC50 (Homo sapiens [18]): 39
- IC50 [16]: 3 µM

Compound: Cc1c(C(O)CN2CCN(CC(O)c3ccc4c(c3C)COC4=O)CC2)ccc2c1COC2=O (centres undefined)
- fold change (FC) (Rattus norvegicus [3]): 9.4
- IC50 [6]: 28 µM
- fold change (FC) (Rattus norvegicus [19]): 6.8
- fold change (FC) (Rattus norvegicus [10]): 6.7
- IC50 [16]: 23 µM
- fold change (FC) (Rattus norvegicus [20]): 9.5

Compound: Cc1c(C(F)CN2CCN(C(=O)Cc3ccc(-n4cnnn4)cc3)CC2)ccc2c1COC2=O (centres undefined)
- half-life [21]: 21 min
- bioavailability [22]: 36%
- Ratio IC50 (Homo sapiens [18]): 1000
- Vd [23]: 1.4 L/kg
- IC50 [17]: 0.069 µM
- clearance [24]: 58 mL/min/kg
- IC50 [16]: 68 µM
- AUC/dose [25]: 0.23 µM·h

Compound: Cc1c(C(F)CN2CCN(CC(F)c3ccc4c(c3C)COC4=O)CC2)ccc2c1COC2=O (centres undefined)
- fold change (FC) (Rattus norvegicus [3]): 1.7
- Ratio IC50 (Homo sapiens [26]): > 770
- IC50 [6]: > 90 µM
- Ratio IC50 (Homo sapiens [18]): 420
- fold change (FC) (Rattus norvegicus [19]): 3
- fold change (FC) (Rattus norvegicus [10]): 1.6
- IC50 [27]: 0.117 µM
- IC50 [17]: 0.096 µM
- IC50 [16]: 40 µM
- fold change (FC) (Rattus norvegicus [20]): 3

Compound: NS(=O)(=O)c1cc2c(cc1Cl)NCNS2(=O)=O [HYDROCHLOROTHIAZIDE]
- fold change (FC) (Rattus norvegicus [28]): 2
- Activity (Rattus norvegicus [29]): 15 mmHg
